Reference: ChEMBL document CHEMBL1221177, “Secramine inhibits Cdc42-dependent functions in cells and Cdc42 activation in vitro” (Nat Chem Biol, 2006)
The source made the active and inactive calls. The calls are words filed in the database; no cut-off is given here.

Experiments:
Xenopus laevis [1] = organism: Xenopus laevis; experiment: Inhibition of actin polymerization in N-WASP VCA-stimulated Xenopus laevis egg extract at 10 uM after 1.5 mins by fluorescence assay
Outline: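 Xenopus laevis egg extract added at 4 °C to vehicle or compound, followed by VCA polypeptide. Pyrene-actin polymerization then followed by fluorescence in a cuvette at 21 °C.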

BSC-1 [2] = experiment: Inhibition of VSVG-EGFP anterograde transport from endoplasmic reticulum to golgi complex of african green monkey BSC1 cells at 12.5 uM after 3 hrs by epifluorescence microscopy; type: functional, cell-based; conditions: Chlorocebus aethiops
Outline: (§1)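 BS-C-1 monkey kidney cells expressing temperature-sensitive VSVG-EGFP, held at 40 °C to trap cargo in the ER, then shifted to 32 °C in 100 µg ml-1 cycloheximide. Compound or vehicle (1% DMSO) present during transport. Cells fixed 3 h after release and imaged by wide-field fluorescence. Surface versus perinuclear (beta-COP-costained Golgi) cargo scored. IC50 from dose-response curves, s.e.m. (n = 4).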

[3] = target: Cdc42 protein (Xenopus laevis) (UniProt Q9DDV6); experiment: Inhibition of CDC42-mediated actin polymerization in PIP2-stimulated Xenopus laevis egg extract at 0.1 to 100 uM by fluorescence assay
Cdc42 protein (Xenopus laevis), sequence (Q9DDV6 as listed by the source): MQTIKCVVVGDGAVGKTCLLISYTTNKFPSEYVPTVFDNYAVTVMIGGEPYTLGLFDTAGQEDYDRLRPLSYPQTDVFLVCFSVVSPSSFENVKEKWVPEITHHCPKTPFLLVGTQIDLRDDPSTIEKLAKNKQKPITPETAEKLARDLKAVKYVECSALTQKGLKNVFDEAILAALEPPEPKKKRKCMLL

[4] = target: Cdc42 protein (Xenopus laevis) (UniProt Q9DDV6); experiment: Inhibition of PIP2 liposome-stimulated Cdc42 activation in Xenopus laevis egg extract assessed as inhibition of association of Cdc42(GTPgammaS) with GST-PBD at 50 uM by Western blot analysis
Outline: (§2)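 Xenopus egg extract (8 mg/ml) with 0.2 mM ATP and 10 µM latrunculin B at 4 °C, moved to 25 °C; compound or vehicle 5 min, then 20 µM GTPγS and 20 µM PIP2 liposomes (48:48:4) 10 min, then 2.5 µM GST-PBD 10 min. Lysis buffer plus glutathione-Sepharose, 45 min at 4 °C; bound Cdc42 by western blot.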

[5] = target: T1, Cell division control protein 42 homolog (Homo sapiens, UniProt P60953); experiment: Inhibition of nucleotide exchange activity of PIP2-stimulated Cdc42 at 25 uM by liquid scintillation counting
Target sequence in this assay (P60953 whole entry, looked up): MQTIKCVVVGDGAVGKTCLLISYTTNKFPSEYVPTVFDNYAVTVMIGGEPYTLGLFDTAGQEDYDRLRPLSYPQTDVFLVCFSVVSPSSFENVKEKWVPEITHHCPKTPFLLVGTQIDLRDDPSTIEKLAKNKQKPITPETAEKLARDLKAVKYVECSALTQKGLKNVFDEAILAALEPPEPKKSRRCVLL

[6] = target: T1, Cell division control protein 42 homolog; experiment: Effect on GEF interaction with PIP2-stimulated Cdc42 at 25 uM by liquid scintillation counting
Target sequence in this assay (P60953 whole entry, looked up): as above

[7] = target: T1, Cell division control protein 42 homolog; experiment: Effect on nucleotide binding activity of PIP2-stimulated Cdc42 at 25 uM by liquid scintillation counting
Target sequence in this assay (P60953 whole entry, looked up): as above

Lipid bilayer [8] = experiment: Binding affinity to phosphatidylinositol 4,5-bisphosphate liposome assessed as dynamin2-stimulated GTP hydrolysis at 250 uM by scintillation counting
Outline: (§3)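 Truncated His-tagged human dynamin 2 (proline-rich domain, aa 736–866, deleted), expressed in BL21, mixed with PIP2 liposomes (65:32:3 PC:PI:PIP2, 0.1-µm extruded) and compound in 1% DMSO vehicle. 20 µM [γ-32P]GTP added in Tris pH 7.5/150 mM NaCl/2.5 mM MgCl2/DTT, 25 °C. After 20 min, charcoal-quenched aliquot centrifuged and released 32P-phosphate scintillation counted; s.e.m., n = 3.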

BSC-1 [9] = experiment: Inhibition of VSVG-EGFP anterograde transport from endoplasmic reticulum to plasma membrane of african green monkey BSC1 cells after 3 hrs by epifluorescence microscopy; type: functional, cell-based; conditions: Chlorocebus aethiops, BSC-1, 3 h; outline: as §1
Cdc42 protein = Cdc42 protein (Xenopus laevis, UniProt Q9DDV6); experiment: Inhibition of CDC42-mediated actin polymerization in PIP2-stimulated Xenopus laevis egg extract after 6 mins by fluorescence assay
Cdc42 protein, sequence (Q9DDV6 whole entry): as the sequence (Q9DDV6 as listed by the source) above

[10] = target: Cdc42 protein (Xenopus laevis) (UniProt Q9DDV6); experiment: Inhibition of PIP2 liposome-stimulated Cdc42 activation in Xenopus laevis egg extract assessed as inhibition of association of Cdc42(GTPgammaS) with GST-PBD at 1 to 25 uM by Western blot analysis; outline: as §2
[11] = target: Cdc42 protein (Xenopus laevis) (UniProt Q9DDV6); experiment: Effect on GST-PBD binding to recombinant nonprenylated Cdc42 in PIP2 liposome-stimulated Xenopus laevis egg extract at 50 uM by Western blot analysis
Outline: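 Xenopus egg extract treated 5 min with compound or vehicle, then 20 nM recombinant nonprenylated Cdc42 (GTPγS or GDP) 10 min, then GST-PBD 10 min. Pulled down on glutathione-Sepharose and Cdc42 detected by western blot; GST-PBD stained with Ponceau S as loading control.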

[12] = target: T1, Cell division control protein 42 homolog; experiment: Inhibition of Cdc42 binding to PIP2 liposomes at 100 uM after 10 mins
Outline: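 Pure 0.5 µM prenylated Cdc42-RhoGDI1 complex, 1 µM RhoGDI1, 1 mM PIP2 liposomes, 100 µM compound or 2% DMSO in reaction buffer, 25 °C. After 10 min, spun 10 min at 200,000g; pellet dot-blotted with anti-Cdc42, quantified and normalized to vehicle; s.e.m., n = 4.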
Target sequence in this assay (P60953 whole entry, looked up): as the sequence (P60953 whole entry, looked up) above

MDCK [13] = experiment: Decrease in NCAM-GFP transport from golgi complex of MDCK cells at 10 uM after 20 mins by fluorescence assay; type: functional, cell-based; conditions: Canis lupus familiaris
Outline: (§4)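 Nonpolarized MDCK cells expressing NCAM-GFP or p75-GFP in 0.5% BSA; cargo held in Golgi at 20 °C for 30–60 min, then compound or vehicle for 20 min before shift to 32 °C. Perinuclear GFP normalized to total cell fluorescence, expressed as % of t = 0 Golgi signal; s.d., n = 2, 20 cells per condition.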

MDCK [14] = experiment: Increase in p75-GFP transport from golgi complex of MDCK cells at 10 uM after 20 mins by fluorescence assay; type: functional, cell-based; conditions: Canis lupus familiaris; outline: as §4
[15] = target: T1, Cell division control protein 42 homolog; experiment: Inhibition of GEF-independent nucleotide exchange activity of prenylated Cdc42 after 3 mins in presence of 4 mM Mg2+ chelator EDTA
Outline: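 GDP/[35S]GTPγS exchange by 0.5 µM prenylated Cdc42-RhoGDI1 complex with 1 µM RhoGDI1 and 100 µM PIP2 liposomes, 4 mM EDTA replacing GEF, in Tris pH 7.5 reaction buffer at 25 °C. Started with 10 µM [35S]GTPγS; reactions sampled at 3 min, filtered on nitrocellulose and scintillation counted; s.e.m., n = 3.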
Target sequence in this assay (P60953 whole entry): as the sequence (P60953 whole entry, looked up) above

[16] = target: T1, Cell division control protein 42 homolog; experiment: Inhibition of GEF-independent nucleotide exchange activity of nonprenylated Cdc42 at 100 uM after 10 mins in presence of 4 mM EDTA
Target sequence in this assay (P60953 whole entry, looked up): as above

[17] = target: T1, Cell division control protein 42 homolog; experiment: Effect on Cdc42-mediated cellular response in human U373MG cells assessed as reorientation of golgi complex 15 uM after 6 hrs by epifluorescence assay; type: cell-based; conditions: U-373MG ATCC
Outline: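 Confluent U373MG human astrocytoma monolayer preincubated 1 h with 15 µM compound or vehicle, then scratched. At 0 and 6 h fixed, stained with Hoechst and anti-giantin; cells at wound edge with Golgi in the forward 120° sector facing scratch scored polarized. Epifluorescence; s.e.m., n = 3, >100 cells per condition.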
Target sequence in this assay (P60953 whole entry, looked up): as above

[18] = target: Cell division control protein 42 homolog (Rattus norvegicus) (UniProt Q8CFN2); experiment: Inhibition of Cdc42 binding to rat liver golgi membrane at 10 to 150 uM by Western blot analysis
Cell division control protein 42 homolog (Rattus norvegicus), sequence (Q8CFN2 whole entry, looked up): as the sequence (P60953 whole entry, looked up) above
Outline: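 Bovine brain cytosol incubated with compound or 1% DMSO, then 20 µM GTPγS and 0.2 mg/ml rat liver Golgi membranes added. Membrane-bound Cdc42 and β-COP analyzed by western blot.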

[19] = target: Cdc42 protein (Xenopus laevis) (UniProt Q9DDV6); experiment: Inhibition of GST-PBD binding to Cdc42 in Xenopus laevis egg extract assessed as Cdc42(GTPgammasS) activation at 50 uM treated after addition of GST-PBD by Western blot analysis
[20] = target: Cdc42 protein (Xenopus laevis) (UniProt Q9DDV6); experiment: Inhibition of GST-PBD binding to Cdc42 in Xenopus laevis egg extract assessed as Cdc42(GTPgammasS) activation at 50 uM treated before addition of GST-PBD by Western blot analysis
BSC-1 [21] = experiment: Effect on perinuclear localization of trans-Golgi network in african green monkey BSC1 cells at 12.5 uM after 2.5 hrs by epifluorescence microscopy; type: functional, cell-based; conditions: Chlorocebus aethiops
BSC-1 [22] = experiment: Effect on transferrin translocation from golgi complex to endoplasmic reticulum of african green monkey BSC1 cells at 12.5 uM after 2.5 hrs by epifluorescence microscopy; type: functional, cell-based; conditions: Chlorocebus aethiops
BSC-1 [23] = experiment: Effect on transferrin endocytosis in african green monkey BSC1 cells at 12.5 uM after 2.5 hrs by epifluorescence microscopy; type: functional, cell-based; conditions: Chlorocebus aethiops
Xenopus laevis [24] = organism: Xenopus laevis; experiment: Inhibition of actin polymerization in N-WASP VCA-stimulated Xenopus laevis egg extract at 20 uM after 1.5 mins by fluorescence assay
[25] = target: T1, Cell division control protein 42 homolog; experiment: Inhibition of GEF-independent nucleotide exchange activity of prenylated Cdc42 assessed as protein dissociation from […] complex at 100 uM after 3 mins in presence of 4 mM Mg2+ chelator EDTA
Lipid bilayer [26] = experiment: Binding affinity to phosphatidylinositol 4,5-bisphosphate liposome at 50 uM by electron microscopy
Outline: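 PIP2 liposomes (100 µM) incubated with compound or 1% DMSO, with 1% Triton X-100 as comparator. Samples in reaction buffer adsorbed on glow-discharged carbon grids, negatively stained with 1.2% uranyl acetate and imaged by EM at 80 kV.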

Lipid bilayer [27] = experiment: Binding affinity to phosphatidylinositol 4,5-bisphosphate liposome assessed as dynamin2-stimulated GTP hydrolysis at 25 uM by scintillation counting; outline: as §3

| Structure (SMILES) | inhibition (BSC-1 [2]) | Activity [3] | inhibition [5] | Activity [6] | Activity [7] | IC50 (BSC-1 [9]) | IC50 (Cdc42 protein) | IC50 [15] | inhibition [25] | other results |
| --- | --- | --- | --- | --- | --- | --- | --- | --- | --- | --- |
| C/C1=C/C(=O)O[C@@H]2C[C@@H](CC[C@H](C)/C=C\CC1)O[C@@](O)([C@@H]1CSC(=O)N1)C2 | – | – | – | – | – | – | – | – | – | inhibition (Xenopus laevis [1]): Active |
| COc1ccc(CS[C@@H]2C/C(=N/OCc3ccccc3)C[C@H]3Oc4c(Br)c(OCC5CC5)cc5c4[C@]32C[C@@H](CO)N(C(C)=O)C5)cc1 | inactive | inactive | inactive | inactive | inactive | – | – | – | – | inhibition [4]: inactive |
| NC[C@@H]1O[C@H](O[C@H]2[C@@H](O)[C@H](O[C@@H]3[C@@H](O)[C@H](N)C[C@H](N)[C@H]3O[C@H]3O[C@H](CN)[C@@H](O)[C@H](O)[C@H]3N)O[C@@H]2CO)[C@H](N)[C@@H](O)[C@@H]1O | – | – | – | – | – | – | – | – | – | Activity (Lipid bilayer [8]): Active |
| COc1ccc(CS[C@@H]2C/C(=N/OCc3ccccc3)C[C@H]3Oc4c(Br)c(OCC5CC5)cc5c4[C@]32C[C@@H](CO)NC5)cc1 [SECRAMINE A] | inactive | Active | Active | inactive | inactive | 12 µM | 1000 nM | 9 µM | inactive | inhibition [10]: Active; Activity [11]: inactive; inhibition [12]: Active; inhibition (MDCK [13]): Active; inhibition (MDCK [14]): Active; inhibition [16]: inactive; Activity [17]: 45%; inhibition [18]: Active; inhibition [19]: inactive; inhibition [20]: Active; Activity (BSC-1 [21]): inactive; Activity (BSC-1 [22]): inactive; Activity (BSC-1 [23]): inactive; inhibition (Xenopus laevis [24]): inactive; Activity (Lipid bilayer [26]): inactive; Activity (Lipid bilayer [27]): inactive |
| CO/N=C1\C[C@H]2Oc3c(Br)c(OCC4CC4)cc4c3[C@@]2(C[C@@H](CO)NC4)[C@H](SCc2ccc(OC)cc2)C1 [SECRAMINE B] | inactive | Active | Active | inactive | inactive | 12 µM | 3000 nM | 7 µM | inactive | – |
